High-throughput results (PubChem BioAssay)
Many of the other results were omitted from the sample, so hits are more common in it than they were.
KDM4C inh: blocks human GASC-1 (KDM4C) demethylase activity; GST-KDM4C 2-372, H3K9me3 peptide, LANCE TR-FRET; inhibition, % at 12.5 µM; 96,000 tested, 0.15% active; AID 720574;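 active = mean replicate inhibition above about 25%, with at least 55% of replicates also reaching it, limit read from the data, passing the limit was not always enough; inconclusive = only one of those two conditions met; inactive = neither condition met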
Target sequence (Q9H3R0 2-372 limits assumed): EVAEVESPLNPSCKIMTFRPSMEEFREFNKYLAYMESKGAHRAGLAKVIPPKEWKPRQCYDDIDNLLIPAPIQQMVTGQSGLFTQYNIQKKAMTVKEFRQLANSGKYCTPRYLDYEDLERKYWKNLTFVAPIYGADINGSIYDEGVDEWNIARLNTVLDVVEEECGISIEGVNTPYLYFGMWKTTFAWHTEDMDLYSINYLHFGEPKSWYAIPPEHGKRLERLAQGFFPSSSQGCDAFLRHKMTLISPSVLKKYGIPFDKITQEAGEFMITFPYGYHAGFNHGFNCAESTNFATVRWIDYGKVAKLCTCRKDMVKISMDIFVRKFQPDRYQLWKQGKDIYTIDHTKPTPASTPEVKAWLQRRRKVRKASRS
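System: N-terminal GST-fused human GASC-1 (KDM4C) fragment, residues 2-372 / Amount: 10 nM GST-KDM4C in enzyme reaction / Also added: H3K9me3 peptide with Fe(II)/2OG / Times: 30 min demethylation and 1 h detection at room temperature / Signal: LANCE TR-FRET / Read-out basis: Fall in 671/618 emission ratio as inhibition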
IDH1 mut inh: blocks human IDH1 R132H reductase activity; O75874; diaphorase/resazurin fluorescence, 60 min; inhibition, % at 10 µM; 70,000 tested, 0.18% active; in the data active = inhibition above about 34%; inconclusive = no clear call, values can overlap the other calls; inactive = below about 11%;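 note: 0% = DMSO and 100% = no enzyme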
Target sequence (O75874 whole entry R132H): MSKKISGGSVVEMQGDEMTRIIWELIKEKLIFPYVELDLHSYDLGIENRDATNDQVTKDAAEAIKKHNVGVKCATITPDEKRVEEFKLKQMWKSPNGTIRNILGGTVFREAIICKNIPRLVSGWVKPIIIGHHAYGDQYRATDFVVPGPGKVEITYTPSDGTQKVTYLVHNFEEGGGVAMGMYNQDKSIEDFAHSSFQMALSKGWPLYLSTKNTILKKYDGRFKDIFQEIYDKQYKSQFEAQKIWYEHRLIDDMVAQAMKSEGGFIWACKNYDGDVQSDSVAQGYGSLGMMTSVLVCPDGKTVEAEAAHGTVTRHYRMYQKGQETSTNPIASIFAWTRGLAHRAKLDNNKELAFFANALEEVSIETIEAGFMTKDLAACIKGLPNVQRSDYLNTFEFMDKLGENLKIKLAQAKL
T cruzi growth-1: inhibitors of T. cruzi proliferation; T. cruzi beta-gal in NIH3T3, GalScreen luminescence, 90 h; inhibition, % at 8.34 µM; 77,000 tested, 5.9% active;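 active = mean inhibition above about 93%, with at least 55% of replicates each passing it, limit read from the data, passing the limit was not always enough; inconclusive = only one of those two conditions holds; inactive = neither condition holds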
T cruzi growth-2: Trypanosoma cruzi proliferation inhibition | shares compounds with T cruzi growth-1 | T. cruzi beta-gal in NIH3T3, GalScreen luminescence, 90 h | inhibition, % at 8.35 µM | 5,600 tested, 72% active | AID 651739;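 active = mean replicate inhibition above about 95% and at least 55% of replicates individually reaching it, limit read from the data; inconclusive = only one of the two criteria is met; inactive = neither criterion is met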
T cruzi growth-3: inhibitors of T. cruzi proliferation; shares compounds with T cruzi growth-1; T. cruzi beta-gal in NIH3T3, GalScreen luminescence, 90 h; inhibition, % at 2.09 µM; 5,600 tested, 21% active; AID 651740;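 active = mean inhibition above about 95%, with at least 55% of replicates also reaching it, limit read from the data; inconclusive = meets just one of the two conditions; inactive = meets neither condition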;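 note: plate controls were neutral control median for no effect and positive control median for full effect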
3T3 cytotox: kills mouse NIH/3T3 fibroblasts. shares compounds with T cruzi growth-1. NIH/3T3 viability, CellTiter-Glo ATP luminescence, 90 h. cytotoxicity (signal decrease), % at 8.35 µM. 5,600 tested, 14% active;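 active = mean signal decrease across replicates above about 35% based on untreated-well scatter, with enough replicates individually passing, limit read from the data; inconclusive = no rule stated though some were filed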;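 note: 0% = median of neutral control wells and 100% = median of positive control wells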
NIH3T3 tox 2: kills mouse NIH/3T3 fibroblasts; shares compounds with T cruzi growth-1; NIH/3T3 viability, CellTiter-Glo ATP luminescence, 90 h; inhibition, % at 24.9 µM; 5,600 tested, 56% active; AID 651744;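 active = mean loss of cell viability signal at or above a set limit, and enough replicates individually reaching it; inconclusive = meets only the mean limit or only the replicate share; inactive = meets neither condition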;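 note: 0% = median of neutral control wells and 100% = median of positive control wells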
Active calls of the source: *; ? = inconclusive; nt = not tested or not shown; ! = repeats disagree.

SMILES | KDM4C inh | IDH1 mut inh | T cruzi growth-1 | T cruzi growth-2 | T cruzi growth-3 | 3T3 cytotox | NIH3T3 tox 2
Cc1cccc(-c2ccc([C@@H]3[C@H]4CN(C(=O)NC(C)C)CCCCN4[C@H]3CO)cc2)c1 | -1 | nt | 91 | nt | nt | nt | nt
O=C(C[C@H]1C[C@H]2c3cc(NS(=O)(=O)c4ccc(F)cc4)ccc3O[C@H]2[C@@H](CO)O1)NCc1ccc(Oc2ccccc2)cc1 | -3 | 1 | 119* | 101* | 77 | 20 | 20
CO[C@H]1CN(C)C(=O)c2cc(NC(=O)c3nc4ccccc4s3)ccc2OC[C@@H](C)N(Cc2ccncc2)C[C@H]1C | 0 | 10 | 94 | nt | nt | nt | nt
C[C@@H]1CCCCO[C@@H](CN(C)C(=O)Nc2ccc(C(F)(F)F)cc2)[C@H](C)CN([C@@H](C)CO)C(=O)c2cc(NS(=O)(=O)c3ccccc3)ccc2O1 | 0 | nt | ? | 96* | 113* | 15 | 14
C[C@@H]1CN([C@@H](C)CO)C(=O)c2cc(C#CC3CCCCC3)cnc2O[C@H]1CN(C)S(=O)(=O)c1cccc(F)c1 | nt | 1 | nt | nt | nt | nt | nt
COc1cccc(S(=O)(=O)N(C)C[C@@H]2OCc3cn(nn3)CCCC(=O)N([C@@H](C)CO)C[C@H]2C)c1 | 0 | -1 | ? | 94 | 4 | 7 | 15
Cc1nnc(SCC(=O)Nc2cccc(Cl)c2Cl)s1 | nt | 0 | nt | nt | nt | nt | nt
N/C(CS(=O)(=O)Cc1ccc(F)cc1)=N\O | nt | 1 | nt | nt | nt | nt | nt
O=C(CSc1nnnn1-c1ccccc1)Nc1ccc2c(c1)OCCO2 | nt | 1 | nt | nt | nt | nt | nt
COc1ccc(NC(=O)Nc2ccc3c(c2)C(=O)N([C@@H](C)CO)C[C@H](C)[C@@H](CN(C)S(=O)(=O)c2ccc(Cl)cc2)OCCCC[C@H](C)O3)cc1 | -2 | nt | 113* | 105* | 96* | -9 | 15
C[C@@H]1CCCCO[C@H](CN(C)C(=O)CCC(F)(F)F)[C@H](C)CN([C@H](C)CO)C(=O)c2cc(NS(=O)(=O)c3ccc(Cl)cc3)ccc2O1 | -1 | 0 | 101* | 100* | 61 | 18 | -4
O=C(Cn1cc(C(=O)c2cccs2)c2ccccc21)Nc1ccccc1 | nt | 1 | nt | nt | nt | nt | nt
O=C(Nc1cccc(F)c1)N1CCCCN2[C@H](CO)[C@H](c3ccc(C#Cc4ccccc4)cc3)[C@H]2C1 | -2 | nt | 71 | nt | nt | nt | nt
CC(C)CC#Cc1ccc2c(c1)O[C@@H](CN(C)C(=O)C1CCC1)[C@@H](C)CN([C@@H](C)CO)S2(=O)=O | 3 | nt | 105* | 104* | 74 | -19 | 96*
NCC[C@@H]1CC[C@H](NC(=O)C2CCCC2)[C@H](CO)O1 | 3 | 0 | nt | nt | nt | nt | nt
Cc1ccccc1NS(=O)(=O)c1cc(C(=O)NCC2CCCO2)ccc1C (stereo unspecified) | nt | -1 | nt | nt | nt | nt | nt
CC(O)c1nc2ccccc2n1CCCOc1ccc(Cl)cc1 (stereo unspecified) | nt | -1 | nt | nt | nt | nt | nt
Cc1cc(Br)ccc1NC(=O)CCCN1C(=O)c2ccccc2C1=O | nt | 1 | nt | nt | nt | nt | nt
CC(=O)N(C)C[C@H]1Oc2cc(C#CC3CCCCC3)ccc2S(=O)(=O)N([C@@H](C)CO)C[C@@H]1C | -1 | nt | ? | 108* | 86 | -3 | 56*
NS(=O)(=O)c1ccc(NC(=O)CC2c3ccccc3Oc3ccccc32)cc1 | nt | 0 | nt | nt | nt | nt | nt
C[C@@H]1CN([C@H](C)CO)C(=O)c2cc(NC(=O)C3CCCCC3)ccc2O[C@@H](C)CCCCO[C@H]1CN(C)Cc1ccc(C(F)(F)F)cc1 | -1 | nt | ? | 101* | 109* | 11 | 49*
CC1(CO)C=Cc2c(cc(O)c3c(=O)c(-c4ccc(O)cc4)coc23)O1 (stereo unspecified) | nt | 0 | nt | nt | nt | nt | nt
COC(=O)c1ccccc1NC(=O)CC(O)(C(F)(F)F)C(F)(F)F | nt | 0 | nt | nt | nt | nt | nt
Cc1sc2nc(SCc3n[nH]c(=S)n3-c3ccccc3)[nH]c(=O)c2c1C | nt | 2 | nt | nt | nt | nt | nt
C[C@H](CO)N1C[C@H](C)[C@H](CN(C)C(=O)Nc2ccc(F)cc2)Oc2ccc(NC(=O)C3CC3)cc2C1=O | -1 | -1 | -10 | nt | nt | nt | nt
SMILES | KDM4C inh | IDH1 mut inh | T cruzi growth-1 | T cruzi growth-2 | T cruzi growth-3 | 3T3 cytotox | NIH3T3 tox 2
CCCC#Cc1ccc2c(c1)O[C@H](CN(C)Cc1ccncc1)[C@H](C)CN([C@@H](C)CO)S2(=O)=O | -3 | 17 | 118* | 90 | 65 | ? | 41*
N=c1c2cnn(-c3ccccc3)c2ncn1/N=C/c1ccc(Cl)cc1 | nt | 0 | nt | nt | nt | nt | nt
C[C@@H]1CN([C@H](C)CO)C(=O)CCCn2cc(nn2)CO[C@@H]1CN(C)C(=O)Nc1cccc(F)c1 | -1 | nt | 11 | nt | nt | nt | nt
Cc1cc(C)c(NC(=O)CN(c2cccc3ccccc23)S(C)(=O)=O)c(C)c1 | nt | 1 | nt | nt | nt | nt | nt
C[C@@H]1CN([C@H](C)CO)S(=O)(=O)c2ccc(C#CC3CCCC3)cc2O[C@@H]1CN(C)C(=O)Nc1cc(F)ccc1F | 0 | 1 | nt | nt | nt | nt | nt
CC(Sc1nc(N)cc(=O)[nH]1)C(=O)Nc1ccc(Cl)cc1 (stereo unspecified) | nt | 1 | nt | nt | nt | nt | nt
O=C(C1CCC1)N1CC[C@@H]2[C@H](CO)Nc3ccc(-c4cccc(F)c4)cc3[C@@H]21 | 1 | nt | ? | 106* | 91 | 1 | 70*
Cc1ccc(S(=O)(=O)N(C)C[C@@H]2OCCCC[C@H](C)Oc3ccc(NC(=O)Cc4ccccc4)cc3C(=O)N([C@H](C)CO)C[C@H]2C)cc1 | -2 | nt | 83 | nt | nt | nt | nt
CCC(CCCCC(=O)CCCCC1CCC(=O)O1)O[C@@H]1O[C@H](CO[C@@H]2O[C@H](CO)[C@@H](O)[C@H](O)[C@H]2O)[C@H](OC(=O)/C=C/c2ccc(O)cc2)[C@H](OC(C)=O)[C@H]1O (stereo partly specified) | nt | 0 | nt | nt | nt | nt | nt
CC(=O)OC(CCCCCCCCCC(C)O)Cc1cc(O)cc(O)c1 (stereo unspecified) | nt | 1 | nt | nt | nt | nt | nt
CCCN(C)C[C@@H]1Oc2cc(C#Cc3ccc(F)cc3)ccc2S(=O)(=O)N([C@@H](C)CO)C[C@H]1C | 2 | 1 | 94* | 105* | 40 | 31 | 106*
COc1cc2c(cc1NC(=O)CSc1nnnn1C)oc1ccccc12 | nt | 0 | nt | nt | nt | nt | nt
O=C(C[C@H]1CC[C@H]2[C@@H](COC[C@@H](O)CN2C(=O)c2ccncc2)O1)NC1CCC1 | 0 | nt | 14 | nt | nt | nt | nt
Cc1ccc(NC(=O)CSc2nnnn2-c2ccc(Cl)c(C(=O)O)c2)cc1C | nt | 0 | nt | nt | nt | nt | nt
